For assay [1], the target named is T1, Progesterone receptor (Rattus norvegicus) (UniProt Q63449).
T1 sequence (whole entry): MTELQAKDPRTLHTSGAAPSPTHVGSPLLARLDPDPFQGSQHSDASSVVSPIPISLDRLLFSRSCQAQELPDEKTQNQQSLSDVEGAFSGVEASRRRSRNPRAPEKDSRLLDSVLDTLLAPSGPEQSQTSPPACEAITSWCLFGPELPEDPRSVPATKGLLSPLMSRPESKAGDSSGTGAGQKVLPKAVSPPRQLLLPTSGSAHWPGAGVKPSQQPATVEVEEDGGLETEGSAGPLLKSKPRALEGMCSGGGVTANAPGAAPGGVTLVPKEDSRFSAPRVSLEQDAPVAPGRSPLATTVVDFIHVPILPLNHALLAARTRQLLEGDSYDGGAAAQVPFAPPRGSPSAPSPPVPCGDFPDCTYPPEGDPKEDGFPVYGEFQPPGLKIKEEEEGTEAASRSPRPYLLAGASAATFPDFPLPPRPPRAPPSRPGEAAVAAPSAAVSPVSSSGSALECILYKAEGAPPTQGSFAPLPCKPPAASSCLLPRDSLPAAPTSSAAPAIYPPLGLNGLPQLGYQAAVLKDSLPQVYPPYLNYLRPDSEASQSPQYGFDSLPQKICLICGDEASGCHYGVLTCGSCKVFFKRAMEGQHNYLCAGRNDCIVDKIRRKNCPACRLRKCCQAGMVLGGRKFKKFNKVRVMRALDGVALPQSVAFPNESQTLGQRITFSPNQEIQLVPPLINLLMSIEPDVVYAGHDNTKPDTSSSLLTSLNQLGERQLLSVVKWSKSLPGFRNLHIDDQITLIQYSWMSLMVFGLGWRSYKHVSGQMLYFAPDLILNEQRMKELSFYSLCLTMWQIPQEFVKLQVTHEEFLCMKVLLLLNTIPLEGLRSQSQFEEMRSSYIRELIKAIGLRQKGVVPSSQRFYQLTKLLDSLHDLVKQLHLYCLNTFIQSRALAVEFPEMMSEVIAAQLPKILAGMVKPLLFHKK
Description: Tissue distribution in uterus/blood 1 hr after [18F]4 injection into estrogen-primed immature rats at low dose. The class given is functional, tissue-based. In outline: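 Estrogen-primed immature female Sprague-Dawley rats (estradiol 5 μg s.c. daily ×2, used 24 h later) were given a reduced tracer dose of 30 μCi in 0.04 mL 10% ethanol/saline, tail vein iv, under ether. Decapitated at 1 h; organs weighed and gamma-counted. Results as %ID/g or uterus/tissue ratio, mean ± SD, n = 5.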

Assay [2] has as its target T1, Progesterone receptor (Rattus norvegicus). Description: Tissue distribution in kidney 3 hr after [18F]4 injection into estrogen-primed immature rats. It counts as functional, tissue-based. In outline: (§1)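 Immature female Sprague-Dawley rats, estradiol-primed (5 μg s.c. in 20% ethanol/sunflower oil, two successive days, used 24 h later). Tracer (30 Ci/mmol) in 10% ethanol/saline was injected iv into the tail vein under ether anesthesia. Animals were decapitated 3 h postinjection; organs weighed and gamma-counted. %ID/g, mean ± SD, n = 5.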

The target is the same in assay [3]. Description: Tissue distribution in kidney 1 hr after [18F]4 injection into estrogen-primed immature rats at normal dose. It counts as functional, tissue-based. In outline: (§2)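 Female Sprague-Dawley rats, 23 days old, primed with estradiol 5 μg s.c. in 20% ethanol/sunflower oil on two days and used 24 h later. Under ether, they received 51 μCi tracer (30 Ci/mmol) iv via the tail vein in 0.1 mL 10% ethanol/saline. Killed by decapitation at 1 h; tissues weighed and gamma-counted. Results as %ID/g or tissue ratios, mean ± SD, n = 5.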

Assay [4] has as its target T2, Mineralocorticoid receptor (Rattus norvegicus) (UniProt P22199).
T2 sequence (whole entry): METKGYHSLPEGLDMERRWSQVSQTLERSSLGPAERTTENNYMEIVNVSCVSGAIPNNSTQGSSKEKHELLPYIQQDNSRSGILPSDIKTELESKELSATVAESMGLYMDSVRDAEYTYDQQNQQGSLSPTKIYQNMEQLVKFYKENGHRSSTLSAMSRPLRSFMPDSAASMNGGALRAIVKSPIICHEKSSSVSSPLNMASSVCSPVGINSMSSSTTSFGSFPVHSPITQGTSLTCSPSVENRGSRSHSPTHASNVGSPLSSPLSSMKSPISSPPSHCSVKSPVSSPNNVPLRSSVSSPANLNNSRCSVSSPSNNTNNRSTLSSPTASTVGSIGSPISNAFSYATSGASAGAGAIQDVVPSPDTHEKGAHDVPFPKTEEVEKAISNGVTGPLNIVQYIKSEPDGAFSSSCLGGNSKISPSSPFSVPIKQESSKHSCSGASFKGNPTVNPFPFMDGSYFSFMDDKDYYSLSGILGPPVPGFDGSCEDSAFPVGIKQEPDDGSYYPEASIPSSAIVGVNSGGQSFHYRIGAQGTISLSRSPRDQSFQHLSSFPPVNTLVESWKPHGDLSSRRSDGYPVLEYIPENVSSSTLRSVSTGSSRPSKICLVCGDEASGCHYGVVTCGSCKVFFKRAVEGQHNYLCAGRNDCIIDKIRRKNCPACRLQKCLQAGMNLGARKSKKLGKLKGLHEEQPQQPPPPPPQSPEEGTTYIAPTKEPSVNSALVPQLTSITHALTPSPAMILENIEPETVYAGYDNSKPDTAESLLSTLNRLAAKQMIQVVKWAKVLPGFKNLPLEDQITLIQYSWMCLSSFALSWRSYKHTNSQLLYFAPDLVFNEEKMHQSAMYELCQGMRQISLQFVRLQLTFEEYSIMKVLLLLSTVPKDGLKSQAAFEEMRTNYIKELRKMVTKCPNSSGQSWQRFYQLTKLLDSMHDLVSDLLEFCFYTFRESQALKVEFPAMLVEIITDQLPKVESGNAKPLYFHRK
Description: Relative binding affinity (RBA) for mineralocorticoid receptor compared to aldosterone.

Assay [5] concerns the target T1, Progesterone receptor (Rattus norvegicus). Description: Tissue distribution in ovaries 3 hr after [18F]4 injection into estrogen-primed immature rats. It counts as functional, tissue-based. The following applies: Female gonad. In outline:
as §1

The target is the same in assay [6]. Nature of the assay: Tissue distribution in fat 1 hr after [18F]4 injection into estrogen-primed immature rats at normal dose. The class given is functional, tissue-based. To be noted: Adipose tissue. An outline of the steps:
as §2

The target is the same in assay [7]. Nature of the assay: Tissue distribution in brain 1 hr after [18F]-4 injection into estrogen-primed immature rats co-injected with uterine uptake blocker (ORG 2058). It counts as functional, tissue-based. In outline:
(§3)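 Blocking group: estrogen-primed immature female Sprague-Dawley rats (estradiol 5 μg s.c. ×2 days, used 24 h later). ORG 2058 18 μg was co-injected with the tracer dose iv via tail vein, 0.2 mL injection volume in 10% ethanol/saline. Killed 1 h later; tissues weighed and gamma-counted. Results as %ID/g or ratios, mean ± SD, n = 5.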

For assay [8] the target is unchanged. Nature of the assay: Tissue distribution in fat 1 hr after [18F]4 injection into estrogen-primed immature rats co-injected with uterine uptake blocker (ORG 2058). To be noted: Adipose tissue. It counts as functional, tissue-based. In outline: as §3
Assay [9] shares this target. Description: Tissue distribution in blood 1 hr after [18F]4 injection into estrogen-primed immature rats at normal dose. The class given is functional, tissue-based. In outline:
as §2

Assay [10] has the same target. Description: Tissue distribution in uterus/blood 1 hr after [18F]4 injection into estrogen-primed immature rats at normal dose. The class given is functional, tissue-based. An outline of the steps:
as §2

Assay [11] shares this target. Description: Tissue distribution in liver 3 hr after [18F]-4 injection into estrogen-primed immature rats. The class given is functional, tissue-based. In outline: as §1
Assay [12] shares this target. Nature of the assay: Tissue distribution in kidney 1 hr after [18F]4 injection into estrogen-primed immature rats co-injected with uterine uptake blocker ([…]). It counts as functional, tissue-based. An outline of the steps:
as §3

On to `C[C@@]1(c2ccc(F)cc2)O[C@@H]2CC3C4CCC5=CC(=O)CC[C@@H]5C4CC[C@]3(C)[C@]2(C(=O)CO)O1` (some centres undefined), for which the uterus/blood ratio is 14.5 in [1] and 14 in assay [10]. Further, the Injected dose/g was 0.45% in assay [2]; 1.42% in assay [3]; 1.78% in assay [5]; 3.53% in assay [6]; 0.28% in assay [7]; 2.76% in assay [8]. Also, the figures for the Injected dose/g in assay [9], in assay [11] and in assay [12] were 0.26%, 1.36% and 1.28%, respectively. For the same molecule, the relative binding affinity (RBA) in [4] was 140.

Regarding `CC(=O)[C@@]12O[C@](C)(c3ccc(F)cc3)O[C@@H]1CC1C3CCC4=CC(=O)CC[C@]4(C)C3CC[C@@]12C` (some centres undefined), the uterus/blood ratio was found to be 6.34 in assay [1] and 6.59 in assay [10]. Further, the Injected dose/g in assay [2] was determined as 1.47%; in assay [3], 2.18%; in assay [5] it was 2.19%; in assay [6], 5.76%; in assay [7], 0.55%; in assay [8], 3.77%. Also, the Injected dose/g in assay [9] was 0.47%; in assay [11] it was 1.93%; in [12], 2.18%. In assay [4], the relative binding affinity (RBA) is 6.

Source of the values: ChEMBL document CHEMBL1126647, “Fluorine-18-labeled progestin ketals: synthesis and target tissue uptake selectivity of potential imaging agents for receptor-positive breast tumors” (J Med Chem, 1993).
